Screening data (PubChem BioAssay)
FLuc inh counter: inhibits firefly luciferase, flagging false hits in luciferase inhibition screens. P08659. ATPLite firefly luciferase biochemical luminescence, 10 min. inhibition, % at 10 µM. hit rate 1.5% among 200,000. AID 1006;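 active means inhibition above about 50% when tested at 10 µM, limit read from the data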
Target sequence (P08659 whole entry, looked up): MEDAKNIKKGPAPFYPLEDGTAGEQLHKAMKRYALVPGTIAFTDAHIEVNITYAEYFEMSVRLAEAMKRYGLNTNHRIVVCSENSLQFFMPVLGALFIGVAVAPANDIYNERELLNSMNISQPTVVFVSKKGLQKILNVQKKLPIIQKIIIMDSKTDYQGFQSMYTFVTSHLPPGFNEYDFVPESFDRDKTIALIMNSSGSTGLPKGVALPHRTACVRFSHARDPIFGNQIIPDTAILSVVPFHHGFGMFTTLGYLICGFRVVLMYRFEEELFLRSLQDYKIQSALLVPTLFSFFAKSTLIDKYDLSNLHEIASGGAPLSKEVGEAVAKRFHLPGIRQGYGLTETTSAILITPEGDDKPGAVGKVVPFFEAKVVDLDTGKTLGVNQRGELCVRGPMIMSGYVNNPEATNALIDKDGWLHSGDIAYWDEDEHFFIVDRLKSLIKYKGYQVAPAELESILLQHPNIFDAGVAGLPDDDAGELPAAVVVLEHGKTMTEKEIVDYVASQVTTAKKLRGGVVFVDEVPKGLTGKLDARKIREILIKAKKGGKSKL
FLuc act counter: affects firefly luciferase, flagging false hits in luciferase stimulation screens; activation factor at 10 µM; ATPlite luciferase biochemical, luminescence, 10 min; 0 = ATP-free wells, 1 = DMSO control; 200,000 tested, under 10 active;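 active means luciferase activation factor, scaled between plate controls, of at least 2 with compound at 10 µM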
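System: cell-free luciferase reagent; medium: PBS as buffer for the ATP substrate; doses: test compounds dosed from 2 mM stocks in 100% DMSO; incubation: 10 min, room temperature; measured by: luminescence from luciferase reaction; read-out: luciferase activation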
APP 5'UTR act: activates APP 5'UTR luciferase reporter; SH-SY5Y APP 5'UTR luciferase reporter, luminescence; zero percent = DMSO vehicle wells; activation, % at 2 µM; hit rate 1% among 190,000; AID 1276;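 active means activation above a set limit, based on mean plus 3 SD of controls, cut at about 140% in these data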
NF-kB expr up: NF-kB expression increase, human neuronal cells; NF-kB reporter expression; active compounds read high; fold change at 12.5 µM; hit rate 1.6% among 190,000; AID 1239; in the data active means fold change above about 3.3
STAT1 act: STAT1 signaling activation; NIH 3T3 STAT1-luciferase reporter, IFN-gamma, luminescence; 100% = IFN-gamma alone, no compound; activation (% of control), % at 5.5 µM; hit rate 2.6% among 200,000; AID 932;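 active means activation above the screen-wide mean activation plus 3 SD, cut at about 130% in these data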
STAT1 act conf: STAT1 activation, confirmation assay; activation (% of control), % at 5.7 µM; shares compounds with STAT1 act; AID 1262; NIH 3T3 STAT1-luciferase reporter, IFN-gamma potentiation, luminescence; 100% = IFN-gamma EC80 alone, no compound; hit rate 97% among 1,200;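 active means activation above a set limit carried over from the earlier primary STAT1 screen, cut at about 140% in these data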
NFkB act: counter-screen for STAT1 activators: NF-kappaB activation | shares compounds with STAT1 act | hit rate 43% among 1,200 | HEK293T NF-kB luciferase reporter, TNF-alpha stimulated, luminescence; 100% = TNF-alpha with vehicle only | activation (% of control), % at 5.7 µM;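 active means activation above the mean of solvent-only control wells plus 3 SD, set per campaign, cut at about 130% in these data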;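 further: TNF-alpha given at a submaximal dose yielding about 80% of full reporter signal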
STAT3 act 2: human STAT3 activation in STAT1 activator counter-screen | shares compounds with STAT1 act | U3A cells STAT3-luciferase reporter, IL-6, luminescence; cells lack STAT1; 100 = IL-6 alone, no compound effect | activation (% of control), % at 5.7 µM | hit rate 46% among 1,200;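 active means activation above the solvent-only control well mean plus 3 SD, set per plate batch, cut at about 110% in these data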;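 further: higher means more STAT3 reporter activation so hits are non-selective activators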
Of the large screens only hits and unclear results are named; the others gave an inactive call (follow-up assays come after a bar, where shown). An excerpt weighted towards active compounds, which were near 4.3% of everything screened.

N/C(=N\OC(=O)COc1cc(Cl)c(Cl)cc1Cl)c1ccccn1	APP 5'UTR act 161, NF-kB expr up 5.4, STAT1 act 159 | STAT1 act conf 192 | NFkB act 143 | STAT3 act 2 113
COC(=O)c1sccc1NC(=O)Nc1cccc(C)c1	STAT1 act 159 | STAT1 act conf 177 | NFkB act 134 | STAT3 act 2 123
COc1ccc(-n2ncc3c(NCc4ccco4)ncnc32)cc1	STAT1 act 162 | STAT1 act conf 185 | NFkB act 138 | STAT3 act 2 114
CCCC(=Nc1ccccc1OC)C1=C(O)CC(c2ccccc2)CC1=O (stereo unspecified)	none
Cc1cs/c(=N/C(=S)Nc2ccccc2)n1C	NF-kB expr up 4, STAT1 act 178 | STAT1 act conf 204 | NFkB act inactive | STAT3 act 2 inactive
CC(C)C(=O)Nc1ncc(Cc2ccccc2Cl)s1	none
COc1ccc(NC(=O)Cn2nnc(-c3ccccc3F)n2)cc1Cl	none
O=C1C(C=NCc2ccco2)=C(O)c2ccccc21	none
Cc1c(C(=O)Nc2ccc(Br)cc2)cnn1C	STAT1 act 152 | STAT1 act conf 159 | NFkB act inactive | STAT3 act 2 118
COc1ccc(C(=O)C2CCCN(C(=O)CCc3scnc3C)C2)c(C)c1 (stereo unspecified)	none (no result: NF-kB expr up)
C=CCn1c(SCC(=O)Nc2ccc(-c3nc4ccc(C)cc4s3)cc2)nnc1-c1ccccc1	APP 5'UTR act 146, STAT1 act 156 | STAT1 act conf 198 | NFkB act inactive | STAT3 act 2 inactive
COc1ccc(Nc2nccc3c2nnn3C)cc1	APP 5'UTR act 137, STAT1 act 154 | STAT1 act conf 167 | NFkB act inactive | STAT3 act 2 inactive
Cc1ccc2nc(NC(=O)c3ccc(Cl)s3)sc2c1	NF-kB expr up 5.3, STAT1 act 152 | STAT1 act conf 249 | NFkB act 138 | STAT3 act 2 inactive
COc1ncccc1-c1nnn(-c2ccc(Cl)c(Cl)c2)n1	NF-kB expr up 4, STAT1 act 158 | STAT1 act conf 164 | NFkB act inactive | STAT3 act 2 inactive
Cc1c(C(=O)N2CCc3ccccc32)oc2ccccc12	FLuc inh counter 73, APP 5'UTR act 156, NF-kB expr up 8.2, STAT1 act 155 | STAT1 act conf 217 | NFkB act 141 | STAT3 act 2 150
CCOc1ccccc1NC(=O)COC(=O)C(CC)c1ccccc1 (stereo unspecified)	none
Cc1cc(C(=O)CCl)c(C)n1CCc1ccccc1	none
Cc1ccnc(NC(=O)Nc2ccc(F)cc2)c1	NF-kB expr up 4.8, STAT1 act 158 | STAT1 act conf 224 | NFkB act inactive | STAT3 act 2 inactive
C=CCn1c(C)cc(C(=O)CSc2nc3ccccc3o2)c1C	STAT1 act 160 | STAT1 act conf 215 | NFkB act inactive | STAT3 act 2 inactive
Cc1ccnc(NC(=O)Nc2ccc3c(c2)N(C)C(=O)CS3)c1	STAT1 act 181 | STAT1 act conf 192 | NFkB act 135 | STAT3 act 2 inactive
COc1ccc(-c2cc(C)nc3c(-c4ccccc4)cnn23)cc1	FLuc inh counter 51, APP 5'UTR act 168, STAT1 act 167 (no result: NF-kB expr up) | STAT1 act conf 266 | NFkB act inactive | STAT3 act 2 inactive
